Source: ChEMBL document CHEMBL1148104, “New sugar-mimic alkaloids from the pods of Angylocalyx pynaertii” (J Nat Prod, 2002)
Values belong to the molecule of their own block, whether it stands above or below them.

Experiments:
Alpha-glucosidase MAL62 = Alpha-glucosidase MAL62 (Saccharomyces cerevisiae, UniProt P07265); assay: Inhibition of yeast maltase alpha-glucosidase assessed as glucose release by Glucose B-test
[1] = molecular target: T1, Tissue alpha-L-fucosidase (Bos taurus, UniProt Q2KIM0); assay: Inhibition of bovine epididymis alpha-L-fucosidase assessed as p-nitrophenol release by spectrophotometrically
T1 sequence (Q2KIM0 whole entry): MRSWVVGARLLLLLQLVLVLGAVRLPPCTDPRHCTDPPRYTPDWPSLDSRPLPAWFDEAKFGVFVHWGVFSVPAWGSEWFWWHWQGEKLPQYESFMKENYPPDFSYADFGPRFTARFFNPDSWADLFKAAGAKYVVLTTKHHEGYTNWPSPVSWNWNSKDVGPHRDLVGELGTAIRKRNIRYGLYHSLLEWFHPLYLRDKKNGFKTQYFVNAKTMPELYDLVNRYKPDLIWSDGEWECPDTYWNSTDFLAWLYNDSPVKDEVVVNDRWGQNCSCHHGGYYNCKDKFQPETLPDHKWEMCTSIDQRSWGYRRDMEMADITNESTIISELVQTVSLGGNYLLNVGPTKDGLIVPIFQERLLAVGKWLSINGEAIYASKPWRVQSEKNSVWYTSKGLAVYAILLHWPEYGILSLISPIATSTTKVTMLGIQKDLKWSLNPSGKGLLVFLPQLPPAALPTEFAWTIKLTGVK
How it was run: (§1)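 Assayed with the appropriate p-nitrophenyl glycoside substrate at each enzyme's optimum pH.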

[2] = Inhibition of Aspergillus niger amyloglucosidase assessed as glucose release by Glucose B-test
How it was run: (§2)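 Disaccharide substrate suited to each enzyme, at that enzyme's optimum pH. Released D-glucose was measured colorimetrically with the Glucose B-test.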

Beta-mannosidase = molecular target: T2, Beta-mannosidase (Rattus norvegicus, UniProt Q4FZV0); assay: Inhibition of rat epididymis beta-mannosidase assessed as p-nitrophenol release by spectrophotometrically
T2 sequence (Q4FZV0 whole entry): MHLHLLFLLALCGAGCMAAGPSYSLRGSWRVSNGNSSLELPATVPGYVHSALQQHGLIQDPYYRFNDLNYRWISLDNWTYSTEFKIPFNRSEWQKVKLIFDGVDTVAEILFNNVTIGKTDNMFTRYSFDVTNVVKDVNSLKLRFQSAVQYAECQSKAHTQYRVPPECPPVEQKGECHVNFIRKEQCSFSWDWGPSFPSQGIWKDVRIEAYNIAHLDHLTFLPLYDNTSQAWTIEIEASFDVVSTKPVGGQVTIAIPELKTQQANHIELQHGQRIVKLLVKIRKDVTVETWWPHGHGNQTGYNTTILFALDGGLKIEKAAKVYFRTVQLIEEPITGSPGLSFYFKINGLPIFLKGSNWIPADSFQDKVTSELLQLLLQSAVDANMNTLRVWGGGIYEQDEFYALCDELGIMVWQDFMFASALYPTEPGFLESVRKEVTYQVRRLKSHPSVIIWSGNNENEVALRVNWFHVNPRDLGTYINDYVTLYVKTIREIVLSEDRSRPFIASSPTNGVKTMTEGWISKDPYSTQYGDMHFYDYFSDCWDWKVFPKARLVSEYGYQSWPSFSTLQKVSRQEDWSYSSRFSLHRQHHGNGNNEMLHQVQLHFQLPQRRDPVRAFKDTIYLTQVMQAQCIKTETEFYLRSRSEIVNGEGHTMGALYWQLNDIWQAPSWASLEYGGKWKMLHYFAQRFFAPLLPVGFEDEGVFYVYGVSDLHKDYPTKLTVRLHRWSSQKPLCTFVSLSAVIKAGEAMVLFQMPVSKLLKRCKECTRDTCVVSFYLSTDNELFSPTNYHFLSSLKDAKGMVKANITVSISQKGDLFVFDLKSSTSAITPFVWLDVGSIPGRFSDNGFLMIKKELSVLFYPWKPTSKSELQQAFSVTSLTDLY

[3] = molecular target: T3, Tissue alpha-L-fucosidase (Bos taurus) (UniProt Q2KIM0); assay: Inhibition of bovine epididymis alpha-L-fucosidase assessed as p-nitrophenol release at 1000 uM by spectrophotometrically
T3 sequence (whole entry): T1 sequence (Q2KIM0 whole entry)
How it was run: as §1

[4] = Inhibition of rat epididymis alpha-mannosidase assessed as p-nitrophenol release by spectrophotometrically
[5] = Inhibition of rice alpha-glucosidase assessed as glucose release by Glucose B-test; parameters: species or system Oryza sativa
How it was run: as §2

[6] = Inhibition of yeast alpha-glucosidase assessed as p-nitrophenol release by spectrophotometrically; parameters: species or system Saccharomyces cerevisiae
How it was run: as §1

[7] = molecular target: T4, Beta-galactosidase (Bos taurus) (UniProt Q58D55); assay: Inhibition of bovine liver beta-galactosidase assessed as p-nitrophenol release at 1000 uM by spectrophotometrically
T4 sequence (whole entry): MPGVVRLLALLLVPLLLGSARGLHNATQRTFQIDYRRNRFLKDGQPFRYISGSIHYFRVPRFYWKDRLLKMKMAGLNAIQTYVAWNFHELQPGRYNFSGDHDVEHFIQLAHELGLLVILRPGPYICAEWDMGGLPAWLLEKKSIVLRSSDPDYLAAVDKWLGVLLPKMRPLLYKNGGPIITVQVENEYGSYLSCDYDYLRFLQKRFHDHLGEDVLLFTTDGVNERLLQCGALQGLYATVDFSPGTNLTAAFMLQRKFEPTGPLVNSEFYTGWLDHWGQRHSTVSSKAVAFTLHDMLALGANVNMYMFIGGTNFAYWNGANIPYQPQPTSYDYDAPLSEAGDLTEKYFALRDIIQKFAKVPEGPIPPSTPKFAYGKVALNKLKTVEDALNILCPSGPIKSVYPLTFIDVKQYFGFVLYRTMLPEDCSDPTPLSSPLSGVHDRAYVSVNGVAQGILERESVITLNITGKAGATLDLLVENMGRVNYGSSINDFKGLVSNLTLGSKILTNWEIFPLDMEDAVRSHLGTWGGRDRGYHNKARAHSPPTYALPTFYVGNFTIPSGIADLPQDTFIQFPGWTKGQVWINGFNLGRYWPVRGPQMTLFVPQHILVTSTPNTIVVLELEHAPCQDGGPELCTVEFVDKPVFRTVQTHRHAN
How it was run: as §1

[8] = Inhibition of yeast isomaltase alpha-glucosidase assessed as glucose release by Glucose B-test
[9] = molecular target: Alpha-galactosidase (Coffea arabica) (UniProt Q42656); assay: Inhibition of coffee bean alpha-galactosidase assessed as p-nitrophenol release at 1000 uM by spectrophotometrically
How it was run: as §1

Uncharacterized protein = molecular target: T5, Uncharacterized protein (Sus scrofa, UniProt I3LIR5); assay: Inhibition of pig kidney trehalase assessed as p-nitrophenol release by spectrophotometrically
T5 sequence (I3LIR5 whole entry): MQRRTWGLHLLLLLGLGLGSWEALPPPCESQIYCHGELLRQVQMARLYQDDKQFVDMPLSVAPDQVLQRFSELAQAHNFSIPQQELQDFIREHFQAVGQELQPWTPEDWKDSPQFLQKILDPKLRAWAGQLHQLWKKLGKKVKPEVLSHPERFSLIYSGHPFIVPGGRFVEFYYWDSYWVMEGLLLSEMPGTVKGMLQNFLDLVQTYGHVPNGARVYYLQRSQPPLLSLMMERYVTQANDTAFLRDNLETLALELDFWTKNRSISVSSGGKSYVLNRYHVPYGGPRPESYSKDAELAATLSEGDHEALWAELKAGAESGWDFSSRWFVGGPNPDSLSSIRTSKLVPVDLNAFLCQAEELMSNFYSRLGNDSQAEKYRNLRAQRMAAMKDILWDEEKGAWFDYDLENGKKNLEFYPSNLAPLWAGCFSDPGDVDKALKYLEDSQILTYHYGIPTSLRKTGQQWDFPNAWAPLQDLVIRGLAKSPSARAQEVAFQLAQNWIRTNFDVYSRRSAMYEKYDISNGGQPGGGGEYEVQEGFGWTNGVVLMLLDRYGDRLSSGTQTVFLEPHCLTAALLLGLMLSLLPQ

[10] = molecular target: Lysosomal alpha-glucosidase (Rattus norvegicus) (UniProt Q6P7A9); assay: Inhibition of rat intestinal maltase assessed as glucose release at 1000 uM by Glucose B-test
How it was run: (§3)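 Enzyme source was brush border membranes prepared from rat small intestine. Maltase, sucrase and isomaltase activities were read with the matching disaccharide substrate at each enzyme's optimum pH, and liberated D-glucose was quantified colorimetrically by Glucose B-test.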

Beta-galactosidase = molecular target: T6, Beta-galactosidase (Bos taurus, UniProt Q58D55); assay: Inhibition of bovine liver beta-galactosidase assessed as p-nitrophenol release by spectrophotometrically
T6 sequence (Q58D55 whole entry): T4 sequence (whole entry)
How it was run: as §1

Rattus norvegicus = organism: Rattus norvegicus; assay: Inhibition of rat epididymis alpha-mannosidase assessed as p-nitrophenol release at 1000 uM by spectrophotometrically
[11] = molecular target: Sucrase-isomaltase, intestinal (Rattus norvegicus) (UniProt P23739); assay: Inhibition of rat intestinal isomaltase assessed as glucose release at 1000 uM by Glucose B-test
How it was run: as §3

Oryza sativa = assay: Inhibition of rice alpha-glucosidase assessed as glucose release at 1000 uM by Glucose B-test
How it was run: as §2

[12] = molecular target: Sucrase-isomaltase, intestinal (Rattus norvegicus) (UniProt P23739); assay: Inhibition of rat intestinal sucrase assessed as glucose release at 1000 uM by Glucose B-test
How it was run: as §3

[13] = molecular target: T7, Beta-mannosidase (Rattus norvegicus) (UniProt Q4FZV0); assay: Inhibition of rat epididymis beta-mannosidase assessed as p-nitrophenol release at 1000 uM by spectrophotometrically
T7 sequence (whole entry): T2 sequence (Q4FZV0 whole entry)

Saccharomyces cerevisiae = assay: Inhibition of yeast alpha-glucosidase assessed as p-nitrophenol release at 1000 uM by spectrophotometrically
How it was run: as §1

Aspergillus niger = assay: Inhibition of Aspergillus niger amyloglucosidase assessed as glucose release at 1000 uM by Glucose B-test
How it was run: as §2

[14] = molecular target: T8, Uncharacterized protein (Sus scrofa) (UniProt I3LIR5); assay: Inhibition of pig kidney trehalase assessed as p-nitrophenol release at 1000 uM by spectrophotometrically
T8 sequence (whole entry): T5 sequence (I3LIR5 whole entry)

[15] = molecular target: T9, Sucrase-isomaltase, intestinal (Rattus norvegicus, UniProt P23739); assay: Inhibition of rat intestinal isomaltase assessed as glucose release by Glucose B-test
Alpha-galactosidase = Alpha-galactosidase (Coffea arabica, UniProt Q42656); assay: Inhibition of coffee bean alpha-galactosidase assessed as p-nitrophenol release by spectrophotometrically
How it was run: as §1

[16] = molecular target: T9, Sucrase-isomaltase, intestinal; assay: Inhibition of rat intestinal sucrase assessed as glucose release by Glucose B-test

Chain of Sucrase-isomaltase, intestinal (Rattus norvegicus) (P23739 1-1013 limits assumed): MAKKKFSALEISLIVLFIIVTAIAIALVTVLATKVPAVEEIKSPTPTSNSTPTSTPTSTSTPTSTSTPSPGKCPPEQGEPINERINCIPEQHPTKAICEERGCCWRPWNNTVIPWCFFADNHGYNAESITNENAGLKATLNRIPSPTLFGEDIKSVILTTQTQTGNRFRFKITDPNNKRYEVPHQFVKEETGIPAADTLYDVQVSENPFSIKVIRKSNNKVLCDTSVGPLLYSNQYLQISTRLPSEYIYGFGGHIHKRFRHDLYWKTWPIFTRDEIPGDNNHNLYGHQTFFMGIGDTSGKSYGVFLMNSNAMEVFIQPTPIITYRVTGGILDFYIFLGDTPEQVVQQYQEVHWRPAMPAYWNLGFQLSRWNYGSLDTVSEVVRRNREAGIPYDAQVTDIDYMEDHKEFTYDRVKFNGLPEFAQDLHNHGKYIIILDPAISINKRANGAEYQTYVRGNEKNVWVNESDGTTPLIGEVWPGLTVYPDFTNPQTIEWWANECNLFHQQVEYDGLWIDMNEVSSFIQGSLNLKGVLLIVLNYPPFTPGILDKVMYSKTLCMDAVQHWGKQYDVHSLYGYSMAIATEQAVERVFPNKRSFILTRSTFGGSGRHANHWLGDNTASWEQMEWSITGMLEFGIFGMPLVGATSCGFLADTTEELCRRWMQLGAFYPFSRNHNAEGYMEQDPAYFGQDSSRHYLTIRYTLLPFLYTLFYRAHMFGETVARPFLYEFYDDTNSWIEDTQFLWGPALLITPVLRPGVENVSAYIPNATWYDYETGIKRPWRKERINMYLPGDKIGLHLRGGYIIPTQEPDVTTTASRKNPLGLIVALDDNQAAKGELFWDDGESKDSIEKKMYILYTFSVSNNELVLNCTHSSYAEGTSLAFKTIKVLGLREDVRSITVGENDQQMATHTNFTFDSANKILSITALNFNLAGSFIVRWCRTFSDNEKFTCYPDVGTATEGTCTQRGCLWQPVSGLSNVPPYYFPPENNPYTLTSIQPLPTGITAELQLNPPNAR
Chain of Sucrase-isomaltase, intestinal (Rattus norvegicus) (P23739 1014-1841 limits assumed): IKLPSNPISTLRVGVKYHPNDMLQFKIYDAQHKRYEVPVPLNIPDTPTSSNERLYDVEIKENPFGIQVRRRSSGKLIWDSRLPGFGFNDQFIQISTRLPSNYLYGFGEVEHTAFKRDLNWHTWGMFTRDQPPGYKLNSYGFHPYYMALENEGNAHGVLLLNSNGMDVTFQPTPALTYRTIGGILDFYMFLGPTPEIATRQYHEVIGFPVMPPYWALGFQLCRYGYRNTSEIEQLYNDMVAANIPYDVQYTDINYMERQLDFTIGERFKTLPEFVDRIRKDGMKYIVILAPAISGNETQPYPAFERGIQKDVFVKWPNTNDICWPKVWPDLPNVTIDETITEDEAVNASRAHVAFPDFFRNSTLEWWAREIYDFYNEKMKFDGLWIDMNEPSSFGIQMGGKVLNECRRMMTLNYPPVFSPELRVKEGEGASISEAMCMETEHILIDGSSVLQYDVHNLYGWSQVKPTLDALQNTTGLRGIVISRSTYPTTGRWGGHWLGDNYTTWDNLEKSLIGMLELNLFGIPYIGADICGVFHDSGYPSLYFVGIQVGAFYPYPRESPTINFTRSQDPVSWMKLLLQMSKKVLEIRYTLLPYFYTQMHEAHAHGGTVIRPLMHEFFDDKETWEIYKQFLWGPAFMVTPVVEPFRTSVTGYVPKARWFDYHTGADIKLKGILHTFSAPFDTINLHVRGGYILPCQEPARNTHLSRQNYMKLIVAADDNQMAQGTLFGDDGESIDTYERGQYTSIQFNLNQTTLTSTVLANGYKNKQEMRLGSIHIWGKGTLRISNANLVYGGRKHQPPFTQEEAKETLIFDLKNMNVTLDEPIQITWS
Chain of Lysosomal alpha-glucosidase (Rattus norvegicus) (Q6P7A9 whole entry): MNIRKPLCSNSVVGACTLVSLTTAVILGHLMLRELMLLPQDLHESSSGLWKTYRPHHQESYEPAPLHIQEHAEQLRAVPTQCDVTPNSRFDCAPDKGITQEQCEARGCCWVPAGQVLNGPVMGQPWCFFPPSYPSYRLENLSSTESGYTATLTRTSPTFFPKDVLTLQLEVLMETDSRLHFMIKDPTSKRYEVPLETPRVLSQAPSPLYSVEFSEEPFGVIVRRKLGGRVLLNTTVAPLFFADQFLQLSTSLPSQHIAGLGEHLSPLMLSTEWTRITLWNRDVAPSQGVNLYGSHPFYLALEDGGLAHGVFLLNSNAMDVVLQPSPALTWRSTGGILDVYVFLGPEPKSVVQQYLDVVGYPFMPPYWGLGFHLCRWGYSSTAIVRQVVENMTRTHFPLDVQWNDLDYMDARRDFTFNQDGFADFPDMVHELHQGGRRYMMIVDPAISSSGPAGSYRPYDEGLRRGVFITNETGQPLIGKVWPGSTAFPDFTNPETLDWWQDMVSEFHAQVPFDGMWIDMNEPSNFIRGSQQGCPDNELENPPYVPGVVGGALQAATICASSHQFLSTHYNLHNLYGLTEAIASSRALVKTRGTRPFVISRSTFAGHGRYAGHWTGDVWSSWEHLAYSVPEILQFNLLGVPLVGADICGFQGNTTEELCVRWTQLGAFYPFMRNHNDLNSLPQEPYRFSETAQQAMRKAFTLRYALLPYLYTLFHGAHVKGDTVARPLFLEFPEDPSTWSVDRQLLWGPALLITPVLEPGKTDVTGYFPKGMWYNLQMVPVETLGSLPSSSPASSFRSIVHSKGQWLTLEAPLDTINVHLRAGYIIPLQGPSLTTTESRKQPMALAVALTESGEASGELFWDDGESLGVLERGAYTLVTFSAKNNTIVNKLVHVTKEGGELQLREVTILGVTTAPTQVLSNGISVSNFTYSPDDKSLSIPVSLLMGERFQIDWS
Chain of Alpha-galactosidase (Coffea arabica) (Q42656 16-378 limits assumed): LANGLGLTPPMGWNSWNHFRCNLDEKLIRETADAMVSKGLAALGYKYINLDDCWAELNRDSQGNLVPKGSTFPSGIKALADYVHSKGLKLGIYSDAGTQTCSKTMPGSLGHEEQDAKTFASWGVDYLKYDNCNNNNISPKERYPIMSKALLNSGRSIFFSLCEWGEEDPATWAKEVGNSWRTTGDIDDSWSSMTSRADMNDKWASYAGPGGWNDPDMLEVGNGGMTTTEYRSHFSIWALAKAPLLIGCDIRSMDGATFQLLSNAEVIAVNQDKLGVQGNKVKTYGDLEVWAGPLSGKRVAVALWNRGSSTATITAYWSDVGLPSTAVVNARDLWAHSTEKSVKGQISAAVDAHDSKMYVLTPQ
Chain of Alpha-glucosidase MAL62 (P07265 whole entry): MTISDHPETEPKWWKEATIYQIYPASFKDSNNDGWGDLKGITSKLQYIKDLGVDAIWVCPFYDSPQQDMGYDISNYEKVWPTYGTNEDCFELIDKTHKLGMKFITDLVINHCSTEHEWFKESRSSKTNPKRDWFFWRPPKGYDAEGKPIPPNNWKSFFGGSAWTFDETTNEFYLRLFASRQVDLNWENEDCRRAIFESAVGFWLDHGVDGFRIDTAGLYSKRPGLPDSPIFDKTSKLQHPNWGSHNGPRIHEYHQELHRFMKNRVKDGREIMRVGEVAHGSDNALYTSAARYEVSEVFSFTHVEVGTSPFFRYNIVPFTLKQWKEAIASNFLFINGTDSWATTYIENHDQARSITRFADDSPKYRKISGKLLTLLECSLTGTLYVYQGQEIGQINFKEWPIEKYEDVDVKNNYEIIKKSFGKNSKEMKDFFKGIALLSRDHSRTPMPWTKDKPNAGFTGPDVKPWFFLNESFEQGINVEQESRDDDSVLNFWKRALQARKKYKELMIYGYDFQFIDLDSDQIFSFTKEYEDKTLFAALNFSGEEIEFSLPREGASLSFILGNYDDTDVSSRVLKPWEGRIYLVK
T9 sequence (P23739 1-1013 limits assumed): as the sequence (P23739 1-1013 limits assumed) above
T9 sequence (P23739 1014-1841 limits assumed): as the sequence (P23739 1014-1841 limits assumed) above
Chain of Alpha-galactosidase (Q42656 whole entry): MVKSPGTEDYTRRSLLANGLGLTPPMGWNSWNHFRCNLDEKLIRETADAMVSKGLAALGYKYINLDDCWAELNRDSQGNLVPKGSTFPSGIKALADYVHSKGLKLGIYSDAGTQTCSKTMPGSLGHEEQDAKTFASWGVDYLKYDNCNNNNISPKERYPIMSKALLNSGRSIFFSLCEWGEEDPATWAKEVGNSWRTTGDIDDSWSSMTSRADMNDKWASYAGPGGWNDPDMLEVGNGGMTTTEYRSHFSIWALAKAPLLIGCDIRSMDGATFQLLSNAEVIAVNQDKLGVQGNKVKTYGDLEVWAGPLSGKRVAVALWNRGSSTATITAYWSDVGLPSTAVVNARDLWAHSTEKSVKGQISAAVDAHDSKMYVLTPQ

SMILES: OC[C@H]1N[C@H](CO)[C@@H](O)[C@@H]1O
- IC50 (Alpha-glucosidase MAL62): 2 µM

SMILES: OC[C@H]1NC[C@@H](O)[C@@H]1O
- IC50 [2]: 400 µM
- IC50 (Beta-mannosidase): 290 µM
- inhibition [3]: < 50%
- IC50 [4]: 150 µM
- IC50 [5]: 120 µM
- IC50 [6]: 1.2 µM
- inhibition [7]: < 50%
- IC50 (Alpha-glucosidase MAL62): 0.84 µM
- IC50 [8]: 0.11 µM
- inhibition [9]: < 50%
- IC50 (Uncharacterized protein): 2.5 µM

SMILES: C[C@H]1O[C@H](OC[C@H]2NC[C@@H](O)[C@@H](O)[C@@H]2O)[C@@H](O)[C@@H](O)[C@@H]1O
- Ki [1]: 0.06 µM

SMILES: OCCN1C[C@@H](O)[C@H](O)[C@H]1CO
- inhibition [14]: < 50%
- IC50 [15]: 84 µM
- IC50 [2]: 620 µM
- inhibition [10]: < 50%
- inhibition [3]: < 50%
- inhibition [13]: < 50%
- inhibition (Rattus norvegicus): < 50%
- IC50 (Alpha-galactosidase): 700 µM
- IC50 [16]: 250 µM
- IC50 [6]: 290 µM
- inhibition [7]: < 50%
- IC50 (Alpha-glucosidase MAL62): 78 µM
- IC50 [8]: 12 µM
- inhibition (Oryza sativa): < 50%

Next, values leading:

- Ki [1]: 0.0053 µM
SMILES: C[C@@H]1N[C@H](CO)[C@@H](O)[C@H](O)[C@@H]1O

- IC50 [2]: 160 µM
- inhibition [10]: < 50%
- IC50 (Beta-galactosidase): 30 µM
- IC50 (Beta-mannosidase): 93 µM
- inhibition (Rattus norvegicus): < 50%
- inhibition [11]: < 50%
- IC50 [6]: 270 µM
- IC50 [1]: 150 µM
- inhibition [9]: < 50%
- inhibition (Oryza sativa): < 50%
- inhibition [12]: < 50%
SMILES: C[C@H]1N[C@H](CO)[C@@H](O)[C@@H]1O

- inhibition [10]: < 50%
- inhibition [13]: < 50%
- inhibition (Rattus norvegicus): < 50%
- inhibition [11]: < 50%
- inhibition (Saccharomyces cerevisiae): < 50%
- inhibition [7]: < 50%
- IC50 [1]: 35 µM
- inhibition [9]: < 50%
- inhibition (Oryza sativa): < 50%
- inhibition (Aspergillus niger): < 50%
- inhibition [12]: < 50%
SMILES: C[C@H]1N[C@@H](CO)[C@@H](O)[C@H]1O
